The target in assay [1] is T1, Mineralocorticoid receptor (Rattus norvegicus) (UniProt P22199).
T1 sequence (whole entry): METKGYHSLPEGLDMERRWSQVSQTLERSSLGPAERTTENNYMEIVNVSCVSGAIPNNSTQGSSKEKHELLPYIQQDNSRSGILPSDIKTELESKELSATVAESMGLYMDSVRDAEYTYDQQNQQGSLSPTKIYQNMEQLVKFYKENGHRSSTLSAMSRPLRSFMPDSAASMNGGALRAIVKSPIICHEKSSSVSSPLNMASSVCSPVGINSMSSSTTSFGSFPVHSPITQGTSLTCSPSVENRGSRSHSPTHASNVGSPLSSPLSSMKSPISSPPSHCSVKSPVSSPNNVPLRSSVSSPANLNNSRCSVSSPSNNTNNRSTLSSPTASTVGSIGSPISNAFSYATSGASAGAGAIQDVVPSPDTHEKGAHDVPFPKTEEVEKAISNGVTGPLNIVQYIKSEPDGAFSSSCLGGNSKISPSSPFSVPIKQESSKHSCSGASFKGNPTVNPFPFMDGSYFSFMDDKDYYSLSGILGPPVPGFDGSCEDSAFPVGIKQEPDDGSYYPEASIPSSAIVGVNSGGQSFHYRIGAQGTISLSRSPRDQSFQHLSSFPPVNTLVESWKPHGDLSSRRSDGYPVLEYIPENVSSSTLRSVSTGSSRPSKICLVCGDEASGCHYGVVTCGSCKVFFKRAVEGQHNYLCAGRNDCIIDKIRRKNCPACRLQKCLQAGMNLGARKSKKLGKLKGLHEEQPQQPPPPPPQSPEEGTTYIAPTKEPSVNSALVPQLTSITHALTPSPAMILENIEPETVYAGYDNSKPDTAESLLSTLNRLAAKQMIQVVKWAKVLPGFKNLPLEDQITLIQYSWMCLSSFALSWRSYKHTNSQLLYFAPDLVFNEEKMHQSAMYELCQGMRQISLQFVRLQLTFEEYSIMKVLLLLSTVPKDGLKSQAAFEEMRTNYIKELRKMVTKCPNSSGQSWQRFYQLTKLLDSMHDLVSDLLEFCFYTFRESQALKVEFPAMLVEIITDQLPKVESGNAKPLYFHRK
The assay is described as follows: Binding affinity expressed as the percent inhibition of 2x10E-9 M [3H]aldosterone binding to the renal mineralocorticoid receptor by the presence of competing steroid (8x10E-8 M). In outline:
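Washed kidney slices from adrenalectomized rats incubated with 2 × 10^-9 M [3H]aldosterone plus 8 × 10^-8 M competing 18-hydroxy steroid and 2 × 10^-8 M dexamethasone, pH 7.2 Tris/phosphate saline buffer with Mg, Ca, dextrose. Homogenized; high-speed supernatant treated with charcoal-dextran to strip free ligand. Bound label counted as cpm/mg protein, nonspecific at 2 × 10^-7 M unlabeled aldosterone. Value is % inhibition; Student's t test vs 0%.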

Assay [2] deals with T1, Mineralocorticoid receptor (Rattus norvegicus). The assay can be described thus: Mineralocorticoid activity in vivo expressed as a ratio (M/DOCA) of the urinary sodium/potassium excretion transformations after deoxy-corticosterone acetate treatment. The class given is functional, organism-based. The conditions noted are these: Urine. The essentials: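 Saline-loaded (2.5 mL) adrenalectomized rats given 12 μg DOCA s.c. in oil plus test steroid 2.4 mg/animal s.c. in corn oil. Urine collected 4 h in metabolism cages, then voided by suprapubic pressure. Na and K measured by flame photometry as log(Na × 10/K). Ratio to DOCA-only controls (M/DOCA); >1.23 taken as antagonism, <0.85 as agonism.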

For `CC12CCC(=O)C[C@@H]1CC[C@H]1[C@@H]3CCC4C(O)(CO)OCC43CC[C@@H]12` (stereo partly specified), the Percent inhibition of [3H]aldosterone binding in assay [1] came to 3. For the same compound, in assay [2], the Ratio worked out at 0.69. Regarding `C[C@@H](O)C1CCC2C3CC=C4CC(O)CCC4(C)C3CCC21CO` (stereo partly specified), in assay [1], the Percent inhibition of [3H]aldosterone binding worked out at 5. Also, the Ratio in assay [2] was 0.89. Take `C[C@H]1OC(=O)C23CCC4C(CCC5=CC(=O)CCC54C)C2CCC13` (stereo partly specified): the Percent inhibition of [3H]aldosterone binding in assay [1] stood at 65. Also, in assay [2], the Ratio was determined as 1.32. As for `C[C@@H](O)C1CC[C@H]2[C@@H]3CC[C@H]4CC(=O)CCC4(C)[C@H]3CCC12CO` (stereo partly specified), the Percent inhibition of [3H]aldosterone binding in assay [1] worked out at 13. For the same compound, in assay [2], the Ratio is 1.03. Consider `C[C@H]1OC(=O)C23CCC4C(CC=C5CC(O)CCC54C)C2CCC13` (stereo partly specified), for which the Percent inhibition of [3H]aldosterone binding in assay [1] came to 12.5. Also, the Ratio in assay [2] amounted to 0.72. In the case of `CC(=O)OCC1(O)OCC23CC[C@H]4[C@@H](CC[C@H]5CC(O)CCC54C)[C@@H]2CCC13` (stereo partly specified), the Percent inhibition of [3H]aldosterone binding in assay [1] turned out to be 0. Also, the Ratio in assay [2] amounted to 1.1. As to `CC(=O)OCC12CCC3C(CCC4=CC(=O)CCC43C)C1CCC2[C@@H](C)O` (stereo partly specified), in assay [1], the Percent inhibition of [3H]aldosterone binding amounted to 13. In addition, the Ratio in assay [2] is 1.16. Regarding `CC(=O)OCC1(O)OCC23CCC4C(CCC5=CC(=O)CCC54C)C2CCC13` (stereo unspecified), the Percent inhibition of [3H]aldosterone binding in assay [1] was found to be 34. Besides, the Ratio in assay [2] amounted to 0.71.

Turning to `CC12CCC(=O)C=C1CCC1C2CCC23COC(O)(CO)C2CCC13` (stereo unspecified), the Percent inhibition of [3H]aldosterone binding in assay [1] turned out to be 29.5. Besides, the Ratio in assay [2] turned out to be 0.54. On to `CC(=O)OCC1(O)OC[C@]23CC[C@H]4[C@@H](CC[C@H]5C[C@@H](O)CC[C@@]54C)[C@@H]2CC[C@H]13` (stereo partly specified), for which the Ratio in assay [2] was 0.83. Take `CC(=O)OC[C@]12CC[C@H]3[C@@H](CC[C@H]4C[C@@H](O)CC[C@@]43C)[C@@H]1CC[C@@H]2C(C)=O`: the Percent inhibition of [3H]aldosterone binding in assay [1] was determined as 14.2. Further, the Ratio in assay [2] was found to be 1.13. Consider `CC12CCC(O)CC1=CCC1C2CCC23COC(O)(CO)C2CCC13` (stereo unspecified), for which the Percent inhibition of [3H]aldosterone binding in assay [1] amounted to 3.5. Moreover, the Ratio in assay [2] was determined as 0.71.

Turning to `CC(=O)OCC12CC[C@H]3[C@@H](CC[C@H]4CC(=O)CCC43C)[C@@H]1CCC2[C@@H](C)O` (stereo partly specified), the Percent inhibition of [3H]aldosterone binding in assay [1] amounted to 17. Besides, in assay [2], the Ratio amounted to 0.93. As for `CC12CCC(O)C[C@@H]1CC[C@H]1[C@@H]3CCC4C(O)(CO)OCC43CC[C@@H]12` (stereo partly specified), the Percent inhibition of [3H]aldosterone binding in assay [1] was 0. Also, the Ratio in assay [2] is 0.96.

Turning to `C[C@H]1OC(=O)C23CC[C@H]4[C@@H](CC[C@H]5CC(O)CCC54C)[C@@H]2CCC13` (stereo partly specified), in assay [2], the Ratio is 0.61. Regarding `CC(=O)OCC12CCC3C(CC=C4CC(O)CCC43C)C1CCC2C(C)=O` (stereo unspecified), the Percent inhibition of [3H]aldosterone binding in assay [1] came out at 0. Moreover, in assay [2], the Ratio amounted to 1.95. `CC1(O)OCC23CC[C@H]4[C@@H](CC[C@H]5CC(O)CCC54C)[C@@H]2CCC13` (stereo partly specified): the Percent inhibition of [3H]aldosterone binding in assay [1] was 30. Moreover, in assay [2], the Ratio was found to be 0.92.

Take `C[C@@H](O)C1CCC2C3CCC4=CC(=O)CCC4(C)C3CCC21CO` (stereo partly specified): the Percent inhibition of [3H]aldosterone binding in assay [1] was found to be 34.3. In addition, in assay [2], the Ratio came to 1.33.

As for `C[C@@H](O)[C@H]1CC[C@H]2[C@@H]3CC[C@H]4CC(=O)CC[C@]4(C)[C@H]3CC[C@]12CO`, the Percent inhibition of [3H]aldosterone binding in assay [1] turned out to be 6.5. Moreover, the Ratio in assay [2] turned out to be 0.43. In the case of `C[C@H]1OC(=O)[C@]23CC[C@H]4[C@@H](CC[C@H]5CC(=O)CC[C@@]54C)[C@@H]2CC[C@H]13`, the Percent inhibition of [3H]aldosterone binding in assay [1] turned out to be 0. Also, the Ratio in assay [2] came out at 0.87.

In the case of `C[C@]12CC[C@H](O)C[C@@H]1CC[C@@H]1[C@@H]2CC[C@]23COC(O)(CO)[C@H]2CC[C@@H]13` (stereo partly specified), the Percent inhibition of [3H]aldosterone binding in assay [1] came out at 19.5. Further, the Ratio in assay [2] came to 1.06. Regarding `CC(=O)OC[C@]12CC[C@H]3[C@@H](CC[C@H]4CC(=O)CC[C@@]43C)[C@@H]1CC[C@@H]2[C@@H](C)O`, in assay [1], the Percent inhibition of [3H]aldosterone binding came to 10.5. For the same compound, the Ratio in assay [2] amounted to 1.16. On to `CC(=O)OCC1(O)OCC23CC[C@H]4[C@@H](CC[C@H]5CC(=O)CCC54C)[C@@H]2CCC13` (stereo partly specified), for which, in assay [1], the Percent inhibition of [3H]aldosterone binding turned out to be 20. In assay [2], the Ratio was determined as 0.8. `C[C@H]1OC(=O)C23CC[C@H]4[C@@H](CC[C@H]5CC(=O)CCC54C)[C@@H]2CCC13` (stereo partly specified): the Percent inhibition of [3H]aldosterone binding in assay [1] stood at 10.5. Besides, the Ratio in assay [2] amounted to 0.96. `CC(=O)OCC12CCC3C(CCC4=CC(=O)CCC43C)C1CCC2C(C)=O` (stereo unspecified): the Percent inhibition of [3H]aldosterone binding in assay [1] is 25.5. Besides, in assay [2], the Ratio amounted to 1.19. As to `CC1(O)OC[C@]23CC[C@H]4[C@@H](CCC5C[C@@H](O)CC[C@@]54C)[C@@H]2CC[C@H]13` (stereo partly specified), in assay [2], the Ratio worked out at 0.91. As to `CC1(O)OC[C@]23CC[C@H]4[C@@H](CC[C@H]5CC(=O)CC[C@@]54C)[C@@H]2CC[C@H]13` (stereo partly specified), the Percent inhibition of [3H]aldosterone binding in assay [1] is 0. Moreover, the Ratio in assay [2] was determined as 1.01. With `CC(=O)OCC1(O)OCC23CCC4C(CC=C5CC(O)CCC54C)C2CCC13` (stereo unspecified), the Percent inhibition of [3H]aldosterone binding in assay [1] was 7. Also, the Ratio in assay [2] turned out to be 0.55. As for `CC(=O)OC[C@]12CC[C@H]3[C@@H](CC[C@H]4CC(=O)CC[C@@]43C)[C@@H]1CC[C@@H]2C(C)=O`, the Percent inhibition of [3H]aldosterone binding in assay [1] amounted to 0. Besides, in assay [2], the Ratio was 1.08. In the case of `CC(=O)OCC12CC[C@H]3[C@@H](CC[C@H]4CC(O)CCC43C)[C@@H]1CCC2C(C)=O` (stereo partly specified), the Percent inhibition of [3H]aldosterone binding in assay [1] stood at 0. Besides, the Ratio in assay [2] came out at 0.99. As for `CC(=O)OCC12CC[C@H]3[C@@H](CC[C@H]4CC(=O)CCC43C)[C@@H]1CCC2C(C)=O` (stereo partly specified), the Percent inhibition of [3H]aldosterone binding in assay [1] worked out at 0. Also, in assay [2], the Ratio is 1.1. In the case of `C[C@@H](O)C1CC[C@H]2[C@@H]3CC[C@H]4CC(O)CCC4(C)[C@H]3CCC12CO` (stereo partly specified), the Percent inhibition of [3H]aldosterone binding in assay [1] was determined as 23.5. Also, in assay [2], the Ratio is 0.72. As to `CC1(O)OCC23CC[C@H]4[C@@H](CC[C@H]5CC(=O)CCC54C)[C@@H]2CCC13` (stereo partly specified), the Percent inhibition of [3H]aldosterone binding in assay [1] was found to be 8.3. Further, in assay [2], the Ratio was 0.91.

Turning to `CC1(O)OCC23CCC4C(CCC5=CC(=O)CCC54C)C2CCC13` (stereo unspecified), in assay [1], the Percent inhibition of [3H]aldosterone binding stood at 34.5. The Ratio in assay [2] came out at 0.76.

`C[C@]12CCC(=O)C[C@@H]1CC[C@@H]1[C@@H]2CC[C@]23COC(O)(CO)[C@H]2CC[C@@H]13` (stereo partly specified): the Percent inhibition of [3H]aldosterone binding in assay [1] is 32. For the same compound, in assay [2], the Ratio stood at 0.78. For the compound `CC(=O)OCC1(O)OC[C@]23CC[C@H]4[C@@H](CC[C@H]5CC(=O)CC[C@@]54C)[C@@H]2CC[C@H]13` (stereo partly specified), the Percent inhibition of [3H]aldosterone binding in assay [1] came out at 20. The Ratio in assay [2] is 0.96. For `CC1(O)OCC23CCC4C(CC=C5CC(O)CCC54C)C2CCC13` (stereo unspecified), the Percent inhibition of [3H]aldosterone binding in assay [1] was determined as 10.1. For the same compound, the Ratio in assay [2] came out at 0.5.

Values taken from ChEMBL document CHEMBL1122892, “Mineralocorticoid properties of potential metabolites of 18-hydroxydeoxycorticosterone and 18-hydroxyprogesterone” (J Med Chem, 1985).
